We go through one compound from ChEMBL document CHEMBL1157546, “3-(2-Aminocarbonylphenyl)propanoic acid analogs as potent and selective EP3 receptor antagonists. part 2: optimization of the side chains to improve in vitro and in vivo potencies” (Bioorg Med Chem, 2010).

Experiment [1] has as its target Prostaglandin E2 receptor EP2 subtype (Mus musculus, UniProt Q62053). Put plainly: Displacement of [3H]PGE2 from mouse EP2 receptor expressed in CHO cell membrane. It is filed as cell membranes.
Experiment [2] deals with Prostaglandin E2 receptor EP4 subtype (Mus musculus, UniProt P32240). Put plainly: Displacement of [3H]PGE2 from mouse EP4 receptor expressed in CHO cell membrane. The format is cell membranes.
Prostaglandin E2 receptor EP4 subtype, sequence (P32240 whole entry): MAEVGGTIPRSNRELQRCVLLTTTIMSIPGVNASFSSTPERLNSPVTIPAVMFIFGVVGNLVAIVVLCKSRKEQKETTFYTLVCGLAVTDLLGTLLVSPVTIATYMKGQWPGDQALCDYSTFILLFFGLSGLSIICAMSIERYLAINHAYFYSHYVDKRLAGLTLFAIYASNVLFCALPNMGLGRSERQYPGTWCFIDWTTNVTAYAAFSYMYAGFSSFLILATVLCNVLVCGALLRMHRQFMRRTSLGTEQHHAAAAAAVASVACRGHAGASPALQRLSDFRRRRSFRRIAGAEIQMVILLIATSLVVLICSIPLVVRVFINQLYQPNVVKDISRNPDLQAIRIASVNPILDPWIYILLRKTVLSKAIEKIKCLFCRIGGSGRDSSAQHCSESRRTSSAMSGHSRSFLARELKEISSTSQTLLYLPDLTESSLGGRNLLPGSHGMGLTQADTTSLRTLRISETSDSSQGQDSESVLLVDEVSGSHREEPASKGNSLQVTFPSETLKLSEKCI
The subject of experiment [3] is Rattus norvegicus. Put plainly: Inhibition of PGE2-induced uterine contraction in intraduodenally dosed pregnant rat at 0.3 mg/kg. The format is functional. Particulars: route intraduodenal. The procedure, abridged: (§1)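 Pregnant rats with uterine pressure recorded by transducer. Once spontaneous motility was stable, compound in 0.5% methylcellulose (5 mL/kg) or vehicle given intraduodenally. PGE2 given iv 30 min later.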

In experiment [4] the target is T1, Prostaglandin E2 receptor EP3 subtype (Mus musculus, UniProt P30557).
T1 sequence (P30557 whole entry): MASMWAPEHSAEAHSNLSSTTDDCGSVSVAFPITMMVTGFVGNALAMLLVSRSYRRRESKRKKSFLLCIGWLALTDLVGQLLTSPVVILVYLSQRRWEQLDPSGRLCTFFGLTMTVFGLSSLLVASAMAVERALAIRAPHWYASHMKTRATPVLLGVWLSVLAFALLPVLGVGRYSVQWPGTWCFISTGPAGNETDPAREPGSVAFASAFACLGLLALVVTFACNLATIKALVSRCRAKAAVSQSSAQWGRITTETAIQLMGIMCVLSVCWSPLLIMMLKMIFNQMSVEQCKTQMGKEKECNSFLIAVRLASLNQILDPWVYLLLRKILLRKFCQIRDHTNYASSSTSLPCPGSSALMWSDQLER
The experiment in a line: Antagonist activity at mouse EP3 receptor expressed in CHO cells assessed as inhibition of PGE2-induced increase intracellular calcium level in presence of 1% BSA by fluorimetry. The format is functional, cell-based. The method, boiled down:
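CHO cells expressing mouse EP3 seeded at 1 × 10⁴ cells/well and grown two days in 10% FBS/αMEM (37 °C, 5% CO2). Loaded 1 h with Fura 2/AM, indomethacin and 2.5 mM probenecid, rinsed, then held 1 h dark at room temperature in HBSS with 1% BSA and 10 mM HEPES. Compound added with 10 nM PGE2. Ca²⁺ read at 340/380 nm excitation, 500 nm emission; % inhibition relative to the PGE2 response without compound.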

In experiment [5] the target is T1, Prostaglandin E2 receptor EP3 subtype. The experiment in a line: Displacement of [3H]PGE2 from mouse EP3 receptor expressed in CHO cell membrane. The format is cell membranes.
Experiment [6] deals with T2, Prostaglandin E2 receptor EP1 subtype (Mus musculus, UniProt P35375).
T2 sequence (P35375 whole entry): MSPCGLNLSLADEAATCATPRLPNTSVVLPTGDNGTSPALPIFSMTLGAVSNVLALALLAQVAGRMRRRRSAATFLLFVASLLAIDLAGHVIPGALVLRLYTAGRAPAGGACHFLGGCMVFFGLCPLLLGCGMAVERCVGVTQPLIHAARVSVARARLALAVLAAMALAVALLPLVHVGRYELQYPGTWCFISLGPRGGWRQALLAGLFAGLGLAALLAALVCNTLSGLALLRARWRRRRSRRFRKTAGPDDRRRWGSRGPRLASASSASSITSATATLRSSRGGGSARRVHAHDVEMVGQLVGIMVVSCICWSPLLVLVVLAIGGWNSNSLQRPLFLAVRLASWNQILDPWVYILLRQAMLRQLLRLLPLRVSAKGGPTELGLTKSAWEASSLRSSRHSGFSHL
Put plainly: Displacement of [3H]PGE2 from mouse EP1 receptor expressed in CHO cell membrane. The format is cell membranes.

Experiment [7] relates to Rattus norvegicus. Put plainly: Inhibition of PGE2-induced uterine contraction in intraduodenally dosed pregnant rat at 1 mg/kg. The format is functional. Conditions: route intraduodenal. The method, boiled down: as §1

SMILES strings stand for the structures. Some results are limits rather than exact numbers.

Prostaglandin E2 receptor EP2 subtype, sequence (Q62053 whole entry): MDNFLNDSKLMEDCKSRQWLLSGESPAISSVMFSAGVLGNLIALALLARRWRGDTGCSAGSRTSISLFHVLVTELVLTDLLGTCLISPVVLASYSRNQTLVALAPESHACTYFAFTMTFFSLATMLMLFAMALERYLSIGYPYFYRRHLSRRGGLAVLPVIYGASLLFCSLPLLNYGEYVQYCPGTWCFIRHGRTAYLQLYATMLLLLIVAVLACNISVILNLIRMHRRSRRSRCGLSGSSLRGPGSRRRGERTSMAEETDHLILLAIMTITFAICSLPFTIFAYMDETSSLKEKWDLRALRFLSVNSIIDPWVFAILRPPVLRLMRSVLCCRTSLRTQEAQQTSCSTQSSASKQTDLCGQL

For `Cc1cc(C(CC(C)C)NC(=O)c2cc(COc3ccccc3)ccc2CCC(=O)O)ccc1F` (configuration not stated), the Ki in experiment [1] is more than 10000 nM; in experiment [2] it was 630 nM; in experiment [5], 0.16 nM; in experiment [6], more than 10000 nM. The compound further had an inhibition in vivo at 0.3 mg/kg in the experiment with Rattus norvegicus [3] of 31%. Further, in experiment [4], the IC50 came to 18 nM. In the experiment with Rattus norvegicus [7], this compound yielded an inhibition in vivo at 1 mg/kg of 73%.
